In ChEMBL document CHEMBL1135423, “Acyl-protected hydroxylamines as spin label generators for EPR brain imaging” (J Med Chem, 2002):

Legend:
Assay type in all cases: ADME, organism-based
Mus musculus [1] = assay: Biodistribution in mice as total concentration of both oxidized and reduced forms in kidney and animals were sacrificed 10 minutes after dosing, in DMSO sol.; conditions: in vivo
Outline: (§1)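 Female C3H HenMTV⁻ mice (6-8 weeks old, 22-25 g; three per time point) were given an ip injection of 500 µL of 40 mM compound. They were euthanized at 10 or 60 min. Brain, heart, liver, kidney, spleen and blood were excised and each homogenized in ice-cold PBS. One half of each homogenate received K₃[Fe(CN)₆] (final 1 mM) to oxidize hydroxylamine to nitroxide. Total nitroxide plus hydroxylamine was read from EPR signal intensity.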

Mus musculus [2] = assay: Biodistribution of compound (oxidized form) in kidney tissue, animals were sacrificed 60 minutes after dosing, in DMSO sol.; conditions: in vivo, 1 h
Outline: (§2)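 In female C3H HenMTV⁻ mice (6-8 weeks, 22-25 g; three per time point), compound was injected ip as 500 µL of 40 mM solution. Animals were killed 10 or 60 min later. Brain, heart, liver, kidney, spleen and blood were removed and each homogenized in ice-cold PBS. Nitroxide (oxidized form) was quantified by EPR signal intensity in the half of each homogenate not treated with ferricyanide.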

Mus musculus [3] = assay: Biodistribution of compound (oxidized form) in brain tissue, animals were sacrificed 10 minutes after dosing, in DMSO sol.; conditions: in vivo; outline: as §2
Mus musculus [4] = assay: Biodistribution of compound (oxidized form) in spleen tissue, animals were sacrificed 10 minutes after dosing, in DMSO sol.; conditions: in vivo; outline: as §2
Mus musculus [5] = assay: Biodistribution in mice as total concentration of both oxidized and reduced forms in brain tissues, animals were sacrificed 60 minutes after dosing, in DMSO sol.; conditions: in vivo, 1 h; outline: as §1
Mus musculus [6] = assay: Biodistribution in mice as total concentration of both oxidized and reduced forms in heart tissues, animals were sacrificed 60 minutes after dosing, in DMSO sol.; conditions: in vivo, 1 h; outline: as §1
Mus musculus [7] = assay: Biodistribution in mice as total concentration of both oxidized and reduced forms in blood tissues, animals were sacrificed 60 minutes after dosing, in DMSO sol.; conditions: in vivo, 1 h; outline: as §1
Mus musculus [8] = assay: Biodistribution in mice as total concentration of both oxidized and reduced forms in liver and animals were sacrificed 10 minutes after dosing, in DMSO sol.; conditions: in vivo; outline: as §1
Mus musculus [9] = assay: Biodistribution of compound (oxidized form) in spleen tissues, animals were sacrificed 60 minutes after dosing, in DMSO sol.; conditions: in vivo, 1 h; outline: as §2
Mus musculus [10] = assay: Biodistribution of compound (oxidized form) in heart tissue, animals were sacrificed 60 minutes after dosing, in DMSO sol.; conditions: in vivo, 1 h; outline: as §2
Mus musculus [11] = assay: Biodistribution in mice as total concentration of both oxidized and reduced forms in blood and animals were sacrificed 10 minutes after ip administration in DMSO solution; conditions: in vivo; outline: as §1
Mus musculus [12] = assay: Biodistribution in mice as total concentration of both oxidized and reduced forms in heart tissues, animals were sacrificed 10 minutes after dosing, in DMSO sol.; conditions: in vivo; outline: as §1
Mus musculus [13] = assay: Biodistribution in mice as total concentration of both oxidized and reduced forms in liver tissues, animals were sacrificed 60 minutes after dosing, in DMSO sol.; conditions: in vivo, 1 h; outline: as §1
Mus musculus [14] = assay: Biodistribution of compound (oxidized form) in brain tissue, animals were sacrificed 60 minutes after dosing, in DMSO sol.; conditions: in vivo, 1 h; outline: as §2
Mus musculus [15] = assay: Biodistribution of compound (oxidized form) in heart tissue, animals were sacrificed 10 minutes after dosing, in DMSO sol.; conditions: in vivo; outline: as §2
Mus musculus [16] = assay: Biodistribution in mice as total concentration of both oxidized and reduced forms in spleen and animals were sacrificed 10 minutes after ip administration in DMSO solution; conditions: in vivo; outline: as §1
Mus musculus [17] = assay: Biodistribution of compound (total concentration of both oxidized and reduced forms) in brain tissues, animals were sacrificed 10 minutes after dosing, in DMSO; conditions: in vivo
Outline: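 Female C3H HenMTV⁻ mice (6-8 weeks old, 22-25 g; three per time point) got one i.p. injection of 500 µL of 40 mM compound. They were euthanized at 10 or 60 min. Organs and blood were excised and homogenized separately in ice-cold PBS. One half of each homogenate received K₃[Fe(CN)₆] (final 1 mM) to oxidize hydroxylamine. Total nitroxide plus hydroxylamine was quantified by EPR signal intensity.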

Mus musculus [18] = assay: Biodistribution in mice as total concentration of both oxidized and reduced forms in spleen tissues, animals were sacrificed 60 minutes after dosing, in DMSO sol.; conditions: in vivo, 1 h; outline: as §1
Mus musculus [19] = assay: Biodistribution of compound (oxidized form) in blood tissue, animals were sacrificed 10 minutes after dosing, in DMSO sol.; conditions: in vivo; outline: as §2
Mus musculus [20] = assay: Biodistribution of compound (oxidized form) in liver tissues, animals were sacrificed 60 minutes after dosing, in DMSO sol.; conditions: in vivo, 1 h; outline: as §2
Mus musculus [21] = assay: Biodistribution of compound (oxidized form) in kidney tissue, animals were sacrificed 10 minutes after dosing, in DMSO sol.; conditions: in vivo; outline: as §2
Mus musculus [22] = assay: Biodistribution of compound (oxidized form) in blood tissues, animals were sacrificed 60 minutes after dosing, in DMSO sol.; conditions: in vivo, 1 h; outline: as §2
Mus musculus [23] = assay: Biodistribution of compound (oxidized form) in liver tissue, animals were sacrificed 10 minutes after dosing, in DMSO sol.; conditions: in vivo; outline: as §2
Mus musculus [24] = assay: Biodistribution in mice as total concentration of both oxidized and reduced forms in kidney tissues, animals were sacrificed 60 minutes after dosing, in DMSO sol.; conditions: in vivo, 1 h; outline: as §1

SMILES: COC(=O)C1CC(C)(C)N(OC(C)=O)C(C)(C)C1
- Biodistribution (Mus musculus [1]): 400 nM (g of tissue)-1
- Biodistribution (Mus musculus [2]): 0 nM (g of tissue)-1
- Biodistribution (Mus musculus [3]): 2 nM (g of tissue)-1
- Biodistribution (Mus musculus [4]): 0 nM (g of tissue)-1
- Biodistribution (Mus musculus [5]): 25 nM (g of tissue)-1
- Biodistribution (Mus musculus [6]): 25 nM (g of tissue)-1
- Biodistribution (Mus musculus [7]): 25 nM (g of tissue)-1
- Biodistribution (Mus musculus [8]): 50 nM (g of tissue)-1
- Biodistribution (Mus musculus [9]): 0 nM (g of tissue)-1
- Biodistribution (Mus musculus [10]): 0 nM (g of tissue)-1
- Biodistribution (Mus musculus [11]): 100 nM (g of tissue)-1
- Biodistribution (Mus musculus [12]): 10 nM (g of tissue)-1
- Biodistribution (Mus musculus [13]): 30 nM (g of tissue)-1
- Biodistribution (Mus musculus [14]): 5 nM (g of tissue)-1
- Biodistribution (Mus musculus [15]): 0 nM (g of tissue)-1
- Biodistribution (Mus musculus [16]): 100 nM (g of tissue)-1
- Biodistribution (Mus musculus [17]): 0 nM (g of tissue)-1
- Biodistribution (Mus musculus [18]): 25 nM (g of tissue)-1
- Biodistribution (Mus musculus [19]): 0 nM (g of tissue)-1
- Biodistribution (Mus musculus [20]): 0 nM (g of tissue)-1
- Biodistribution (Mus musculus [21]): 0 nM (g of tissue)-1
- Biodistribution (Mus musculus [22]): 0 nM (g of tissue)-1
- Biodistribution (Mus musculus [23]): 0 nM (g of tissue)-1
- Biodistribution (Mus musculus [24]): 25 nM (g of tissue)-1
